# Data taken from paper PMC7401491 (Investigative Ophthalmology & Visual Science, 2020).
# Where two headings read alike, the source gives them in different places. Ends that are not written are not given here.
# B1: recombinant human S100 calcium binding protein S100A8 (untagged) (natural protein, UniProt P05109 1-93, looked up)
# chain: MLTELEKALNSIIDVYHKYSLIKGNFHAVYRDDLKKLLETECPQYIRKKGADVWFKELDINTDGAVNFQEFLILVIKMGVAAHKKSHEESHKE
# B2: cationic antimicrobial protein of 37 kDa (CAP37) (natural protein, human, UniProt P20160 27-248, looked up)
# chain: IVGGRKARPRQFPFLASIQNQGRHFCGGALIHARFVMTAASCFQSQNPGVSTVVLGAYDLRRRERQSRQTFSISSMSENGYDPQQNLNDLMLLQLDREANLTSSVTILPLPLQNATVEAGTRCQVAGWGSQRSGGRLSRFPRFVNVTVTPEDQCRPNNVCTGVLTRRGGICNGDGGTPLVCEGLAHGVASFSLGPCGRGPDFFTRVALFRDWIDGVLNNPGP
# B3: recombinant human S100 calcium-binding protein A9 (S100A9), C-terminus 8-His tag (natural protein, UniProt P06702 1-114, looked up)
# chain: MTCKMSQLERNIETIINTFHQYSVKLGHPDTLNQGEFKELVRKDLQNFLKKENKNEKVIEHIMEDLDTNADKQLSFEEFIMLMARLTWASHEKMHEGDEGPGHHHKPGLGEGTP
# What was measured:
# TLR4/MD-2 complex = TLR4/MD-2 complex (Homo sapiens, UniProt O00206+Q9Y6Y9); experiment: ELISA binding of His-tagged TLR4/MD-2 complex to coated proteins/peptides; settings: for Binding of TLR4/MD-2 to coated protein/peptide (in words): ELISA, TLR4/MD-2 at 10 nM, compared with BSA
# Sequence of TLR4/MD-2 complex (O00206 24-631 limits assumed): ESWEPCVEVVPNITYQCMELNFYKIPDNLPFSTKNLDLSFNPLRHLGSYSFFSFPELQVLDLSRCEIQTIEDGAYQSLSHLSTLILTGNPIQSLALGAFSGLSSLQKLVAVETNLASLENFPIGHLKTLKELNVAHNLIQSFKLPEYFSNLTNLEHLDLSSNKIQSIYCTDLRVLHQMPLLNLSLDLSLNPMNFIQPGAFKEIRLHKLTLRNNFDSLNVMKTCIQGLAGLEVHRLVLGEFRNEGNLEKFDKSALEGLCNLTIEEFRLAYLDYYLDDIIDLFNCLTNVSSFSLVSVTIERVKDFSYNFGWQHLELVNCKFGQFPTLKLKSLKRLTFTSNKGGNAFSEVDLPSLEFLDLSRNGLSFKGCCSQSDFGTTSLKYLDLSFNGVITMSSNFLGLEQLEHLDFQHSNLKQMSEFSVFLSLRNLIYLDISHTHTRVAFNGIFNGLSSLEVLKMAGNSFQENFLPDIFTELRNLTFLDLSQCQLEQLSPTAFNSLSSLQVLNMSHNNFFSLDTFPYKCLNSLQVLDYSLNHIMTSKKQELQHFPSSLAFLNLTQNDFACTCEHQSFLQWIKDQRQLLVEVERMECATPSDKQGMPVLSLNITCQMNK
# Sequence of TLR4/MD-2 complex (Q9Y6Y9 17-160 partner limits assumed): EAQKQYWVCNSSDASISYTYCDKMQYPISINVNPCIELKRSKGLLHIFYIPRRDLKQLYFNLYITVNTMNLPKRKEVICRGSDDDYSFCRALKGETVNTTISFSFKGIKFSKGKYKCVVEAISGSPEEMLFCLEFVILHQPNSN
# In short: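 ELISA against coated protein or peptide at 5 µg/ml (PBS pH 7.4; 2 h RT, then 4°C overnight), blocked with 3% BSA/PBST. Recombinant human TLR4/MD-2 complex, both chains His-tagged, 0–100 nM in PBST/0.1% BSA, 70 min at 37°C. Probed with anti-His mAb 1.0 µg/ml, then peroxidase secondary; OD 492 nm. 0-nM values subtracted; Kd derived; compared with BSA. Mean ± SEM, three independent experiments.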
# [1] = molecular target: CAP37-derived peptide 120-146 WH 5RMP (human); experiment: ELISA
# [2] = molecular target: CAP37-derived peptide 20-44 5RMP (human); experiment: ELISA
# [3] = molecular target: T1, CAP37-derived peptide 20-44 (human); experiment: ELISA
# T1 sequence (P20160 46-70, looked up): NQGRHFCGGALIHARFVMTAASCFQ
# [4] = molecular target: T2, CAP37-derived peptide 120-146 WH (human); experiment: ELISA
# T2 sequence (P20160 146-172 with Q131W R132H, looked up): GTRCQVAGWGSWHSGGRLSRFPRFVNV
# [5] = molecular target: T3, recombinant human TLR4/myeloid differentiation factor 2 (MD-2) complex (human, UniProt O00206 24-631; Q9Y6Y9 19-160); experiment: ELISA
# T3 sequence (O00206 24-631, chain 1 of 2): as the sequence (O00206 24-631 limits assumed) above
# T3 sequence (Q9Y6Y9 19-160, chain 2 of 2): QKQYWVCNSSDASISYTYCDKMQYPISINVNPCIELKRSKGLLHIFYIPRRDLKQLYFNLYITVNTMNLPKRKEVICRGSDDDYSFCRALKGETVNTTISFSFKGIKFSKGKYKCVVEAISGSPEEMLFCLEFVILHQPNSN
# [6] = molecular target: T3, recombinant human TLR4/myeloid …; experiment: ELISA; remark: listed apart in the source
# [7] = test system: TLR4 activation by S100A9; experiment: HEK-Blue hTLR4 assay, effect on activation of TLR4 by 10-nM S100A9; assay type: cell-based, human
# TLR4 = TLR4 (Homo sapiens, UniProt O00206); experiment: HEK-Blue hTLR4 stimulation assay; assay type: cell-based; settings: HEK-hTLR4 cells
# Sequence of TLR4 (O00206 24-839): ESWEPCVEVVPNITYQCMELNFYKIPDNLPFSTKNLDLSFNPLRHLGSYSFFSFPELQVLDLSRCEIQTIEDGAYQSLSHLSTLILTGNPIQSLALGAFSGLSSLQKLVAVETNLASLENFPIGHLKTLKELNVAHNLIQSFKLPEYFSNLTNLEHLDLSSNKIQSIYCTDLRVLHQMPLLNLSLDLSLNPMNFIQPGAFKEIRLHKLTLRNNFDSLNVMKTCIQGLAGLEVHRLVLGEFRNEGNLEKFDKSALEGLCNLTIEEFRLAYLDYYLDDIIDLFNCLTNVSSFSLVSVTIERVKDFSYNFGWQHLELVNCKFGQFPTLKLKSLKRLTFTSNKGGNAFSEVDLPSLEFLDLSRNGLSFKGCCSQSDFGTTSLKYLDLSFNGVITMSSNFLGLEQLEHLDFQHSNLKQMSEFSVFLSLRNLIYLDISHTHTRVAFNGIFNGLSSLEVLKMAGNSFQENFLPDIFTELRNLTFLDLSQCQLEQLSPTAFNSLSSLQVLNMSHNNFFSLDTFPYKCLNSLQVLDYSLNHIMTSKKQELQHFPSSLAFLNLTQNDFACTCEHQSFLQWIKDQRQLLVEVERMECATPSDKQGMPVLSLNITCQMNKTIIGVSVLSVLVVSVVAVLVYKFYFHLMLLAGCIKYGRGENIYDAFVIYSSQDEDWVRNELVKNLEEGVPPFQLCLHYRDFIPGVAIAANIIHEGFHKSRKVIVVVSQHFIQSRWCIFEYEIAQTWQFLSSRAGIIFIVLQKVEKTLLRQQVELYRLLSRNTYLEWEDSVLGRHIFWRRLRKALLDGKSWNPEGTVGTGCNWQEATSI
# Sequence of TLR4 (Q9Y6Y9 17-160 partner limits assumed): as the sequence (Q9Y6Y9 17-160 partner limits assumed) above
# In short: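 HEK-Blue hTLR4 cells (human TLR4, MD-2, CD14, NF-κB/AP-1-driven SEAP), passages 3–15, detached with warm PBS and suspended serum-free at 1.4 × 10^5 cells/ml. Test compound in nuclease-free water at final 10 nM–100 µM; 24 h, 37°C, 5% CO2. SEAP read with Quanti-Blue, 3 h, OD 630 nm, normalised to BCA protein. Untreated background subtracted; expressed as % of 50-nM S100A9. Three experiments in triplicate.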
# S100A8 = experiment: ELISA binding of CAP37 to S100A8; parameters: species or system human; settings: data not shown
# [8] = molecular target: B2; experiment: ELISA
# [9] = molecular target: B1; experiment: ELISA
# [10] = molecular target: CAP37-derived peptide 120-146 WH 5RMP (human); experiment: ELISA; remark: listed apart in the source
# [11] = molecular target: CAP37-derived peptide 20-44 5RMP (human); experiment: ELISA; remark: listed apart in the source
# [12] = molecular target: T1, CAP37-derived peptide 20-44 (human); experiment: ELISA; remark: listed apart in the source
# [13] = molecular target: T2, CAP37-derived peptide 120-146 WH (human); experiment: ELISA; remark: listed apart in the source
molecule,measurement,setting,value
NE: neutrophil elastase purified from human neutrophils,Binding of TLR4/MD-2 to coated protein/peptide (in words),TLR4/MD-2 complex,did not significantly interact
recombinant human TLR4/myeloid differentiation factor 2 (MD-2) complex (from UniProt O00206 24-631; Q9Y6Y9 19-160),Kd,[1],0.0189 µM
same,Kd,[2],0.27 µM
same,Kd,[3],0.0906 µM
same,Kd,[4],0.229 µM
CG: cathepsin G purified from human neutrophils,Binding of TLR4/MD-2 to coated protein/peptide (in words),TLR4/MD-2 complex,did not significantly interact
LDREANLTSSVTILPLPLQNATVEAGTR [95-122],Binding of TLR4/MD-2 to coated protein/peptide (in words),TLR4/MD-2 complex,only minimal interaction
B1,binding result,[5],binds
B2,Kd,[6],0.098 µM
same,Decrease of TLR4 activation by S100A9,"[7]; CAP37 0.01 nM preincubated 1 hour with 10-nM S100A9, from 50% to 30%",~20%
same,Decrease of TLR4 activation by S100A9,[7]; CAP37 10 nM preincubated 1 hour with 10-nM S100A9,10%
same,Decrease of TLR4 activation by S100A9,[7]; CAP37 1 µM preincubated 1 hour with 10-nM S100A9,no decrease
same,"Fold higher concentration at which TLR4 activation begins, versus S100A9",TLR4,approximately 100 fold
same,Concentration at which activation of TLR4 begins,"TLR4; 24 h, SEAP",100 nM
same,Interaction between CAP37 and S100A8 (in words),S100A8,"specific, but low, interaction"
same,Binding of TLR4/MD-2 to coated protein/peptide (in words),TLR4/MD-2 complex,"low, but specific, interaction"
same,Fold lower affinity for TLR4 than for S100A9,TLR4/MD-2 complex; Kd 98 nM versus Kd 9.2 nM,~10 fold
B3,Kd,[8],0.0092 µM
same,binding at 10 nM S100A9 relative to its binding to CAP37,[9],2 fold
same,Kd,[10],0.0223 µM
same,Kd,[11],0.0235 µM
same,Kd,[12],0.0438 µM
same,Kd,[13],0.0373 µM
